Assay results reported in ChEMBL document CHEMBL3228006, “Orally active esters of cephalosporin antibiotics. 3. Synthesis and biological properties of aminoacyloxymethyl esters of 7-[D(-)-mandelamido]-3-[[(1-methyl-1H-tetrazol-5-yl)thio]methyl]-3-cephem-4-carboxylic acid” (J Med Chem, 1979).

Columns and labels:
[1] = Chemical stability of the compound in phosphate buffer at pH 2.5 assessed as hydrolysis up to 60 mins by paper electrophoresis analysis; assay type: physicochemical; settings: pH 2.5, 1 h
Method in brief: (§1)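 Ester dissolved in buffer (pH 2.5, 4.5 or 6.0) at 37 °C; samples taken at 0, 20, 40, 60 min and run on paper electrophoresis strips at 400 V in 0.1 M pyridine-acetate buffer for 2 h, steamed, dried, spots seen under UV. Extent of hydrolysis estimated approximately by comparing visual UV zone intensity of ester versus parent acid.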

[2] = Chemical stability of the compound in phosphate buffer at pH 4.5 assessed as hydrolysis up to 60 mins by paper electrophoresis analysis; assay type: physicochemical; settings: pH 4.5, 1 h; method in brief: as §1
[3] = Chemical stability of the compound in phosphate buffer at pH 6 assessed as hydrolysis after 20 mins by paper electrophoresis analysis; assay type: physicochemical; settings: for Stability: buffer, pH 6, 20 min; for degraded at 20 min: phosphate buffer, pH 6, read-out: Drug degradation; method in brief: as §1
[4] = system: Streptococcus pyogenes; assay: Antibacterial activity against Streptococcus pyogenes C203 infected in po dosed Swiss mouse assessed as protection against bacterial infection administered 1 to 5 hrs after bacterial infection; assay type: functional
Method in brief: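 Swiss white mice (13-15 g), groups of eight, infected ip with broth suspension of S. pyogenes C203 lethal to 100% of untreated mice in 24-48 h. Five groups per test received graduated oral doses at 1 and 5 h post-challenge. ED50 by Reed and Muench method from survivors at 7 days.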

[5] = system: Blood; assay: Drug metabolism in mouse assessed as cefamandole level in blood using Micrococcus luteus ATCC 9341 as detecting organism at 17 mg/kg, po by disk-plate microbiology assay; assay type: ADME, organism-based; parameters: dose 17 mg/kg, route oral; settings: in vivo
Method in brief: (§2)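 Mice dosed orally at 17 mg/kg; cefamandole activity in blood or urine measured by disk-plate microbiological assay with Micrococcus luteus ATCC 9341 as detecting organism.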

[6] = Drug metabolism in mouse assessed as cefamandole level in urine using Micrococcus luteus ATCC 9341 as detecting organism at 17 mg/kg, po by disk-plate microbiology assay; assay type: ADME, organism-based; parameters: dose 17 mg/kg, route oral; settings: in vivo; method in brief: as §2
[7] = Drug metabolism in mouse assessed as cefamandole level in small intestine using Micrococcus luteus ATCC 9341 as detecting organism at 17 mg/kg, po by disk-plate microbiology assay; assay type: ADME, organism-based; parameters: dose 17 mg/kg, route oral; settings: in vivo

Row | Stability [1] | Stability [2] | Stability [3] | Drug metabolism [5] | Drug metabolism [6] | Drug metabolism [7] | degraded at 20 min [3] | Structure (SMILES) | ED50 [4]
1 | Stable | Unstable | Unstable | – | – | – | – | CC[C@H](C)[C@H](N)C(=O)OCOC(=O)C1=C(CSc2nnnn2C)CS[C@@H]2[C@H](NC(=O)[C@H](O)c3ccccc3)C(=O)N12.Cl | 8.6 mg/kg
2 | Stable | Unstable | Unstable | metabolite_notdetected | metabolite_notdetected | metabolite_detected | – | CC(C)[C@H](N)C(=O)OCOC(=O)C1=C(CSc2nnnn2C)CS[C@@H]2[C@H](NC(=O)[C@H](O)c3ccccc3)C(=O)N12.Cl | 14.3 mg/kg
3 | Stable | Unstable | Unstable | – | – | – | – | CC(C)C[C@H](N)C(=O)OCOC(=O)C1=C(CSc2nnnn2C)CS[C@@H]2[C@H](NC(=O)[C@H](O)c3ccccc3)C(=O)N12.Cl | 10.4 mg/kg

More lines, now with the values behind:

Row | Structure (SMILES) | Stability [1] | Stability [2] | Stability [3] | Drug metabolism [5] | Drug metabolism [6] | Drug metabolism [7] | degraded at 20 min [3] | ED50 [4]
4 | Cl.Cn1nnnc1SCC1=C(C(=O)OCOC(=O)CN)N2C(=O)[C@@H](NC(=O)[C@H](O)c3ccccc3)[C@H]2SC1 | Stable | Unstable | Unstable | metabolite_notdetected | metabolite_notdetected | metabolite_detected | – | 20.4 mg/kg
5 | Cn1nnnc1SCC1=C(C(=O)[O-])N2C(=O)[C@@H](NC(=O)[C@H](O)c3ccccc3)[C@H]2SC1.[Li+] | – | – | – | – | – | – | – | 12 mg/kg
6 | COC(=O)[C@H](N)CC(=O)OCOC(=O)C1=C(CSc2nnnn2C)CS[C@@H]2[C@H](NC(=O)[C@H](O)c3ccccc3)C(=O)N12.Cl | Stable | Unstable | – | metabolite_notdetected | metabolite_notdetected | metabolite_detected | 20% | 25.2 mg/kg
7 | Cl.Cn1nnnc1SCC1=C(C(=O)OCOC(=O)[C@@H](N)Cc2ccccc2)N2C(=O)[C@@H](NC(=O)[C@H](O)c3ccccc3)[C@H]2SC1 | Stable | Unstable | – | – | – | – | 50% | 15.3 mg/kg
